ChEMBL document CHEMBL5058577, “EUbOPEN Chemogenomics Library 2 (Multiplex)” (2022)

Tested on: HEK-293T
Assay: Multiplex assay against HEK293T
Format: toxicity, cell-based
Conditions: human
Method in brief: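 Live cells were stained at seeding with Hoechst33342, BioTracker Green Microtubule Cytoskeleton Dye, MitoTracker Red and Annexin V Alexa Fluor 680. Following compound addition, they were imaged on a CQ1 microscope at 37°C and 5% CO2 and gated by CellPathfinder machine learning into Hoechst high-intensity objects or normal cells, with normal cells split into healthy, pyknosed or fragmented nuclei and pyknosed cells into mitotic or apoptotic. Tubulin, mitochondrial-mass and membrane-permeability phenotypes are per cents of healthy-nucleus cells.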

[1] = 12 h, 1 µM, compound concentration 1 uM, replicate 1
[2] = 12 h, 1 µM, compound concentration 1 uM, replicate 2
[3] = 12 h, 10 µM, compound concentration 10 uM, replicate 1
[4] = 12 h, 10 µM, compound concentration 10 uM, replicate 2
[5] = 24 h, 1 µM, compound concentration 1 uM, replicate 1
[6] = 24 h, 1 µM, compound concentration 1 uM, replicate 2
[7] = 24 h, 10 µM, compound concentration 10 uM, replicate 1
[8] = 24 h, 10 µM, compound concentration 10 uM, replicate 2
[9] = 48 h, 1 µM, compound concentration 1 uM, replicate 1
[10] = 48 h, 1 µM, compound concentration 1 uM, replicate 2
[11] = 48 h, 10 µM, compound concentration 10 uM, replicate 1
[12] = 48 h, 10 µM, compound concentration 10 uM, replicate 2

N#Cc1cc(F)cc(-c2nc(-c3ccc(F)cn3)no2)c1
Population Apoptotic (%) [1]: 38% | Population Fragmented Nuclei (%) [1]: 10% | Population Healthy Nuclei (%) [1]: 76% | Population Hoechst High Intensity Objects (%) [1]: 5% | Population Membrane Permeable-Phenotype (%) [1]: 0% | Population Mitochondria Different-Phenotype (%) [1]: 41% | Population Mitotic Cells (%) [1]: 61% | Population Normal (%) [1]: 95% | Population Pyknosed Nuclei (%) [1]: 12% | Population Tubulin-Different-Phenotype (%) [1]: 25% | Total Cell Count [1]: 280 | Population Apoptotic (%) [2]: 64% | Population Fragmented Nuclei (%) [2]: 6% | Population Healthy Nuclei (%) [2]: 77% | Population Hoechst High Intensity Objects (%) [2]: 8% | Population Mitochondria Different-Phenotype (%) [2]: 55% | Population Mitotic Cells (%) [2]: 36% | Population Normal (%) [2]: 91% | Population Pyknosed Nuclei (%) [2]: 15% | Population Tubulin-Different-Phenotype (%) [2]: 22% | Total Cell Count [2]: 342 | Population Apoptotic (%) [3]: 45% | Population Fragmented Nuclei (%) [3]: 10% | Population Healthy Nuclei (%) [3]: 73% | Population Hoechst High Intensity Objects (%) [3]: 4% | Population Membrane Permeable-Phenotype (%) [3]: 0% | Population Mitochondria Different-Phenotype (%) [3]: 51% | Population Mitotic Cells (%) [3]: 55% | Population Normal (%) [3]: 95% | Population Pyknosed Nuclei (%) [3]: 16% | Population Tubulin-Different-Phenotype (%) [3]: 29% | Total Cell Count [3]: 383 | Population Fragmented Nuclei (%) [4]: 8% | Population Healthy Nuclei (%) [4]: 77% | Population Hoechst High Intensity Objects (%) [4]: 10% | Population Mitochondria Different-Phenotype (%) [4]: 61% | Population Mitotic Cells (%) [4]: 54% | Population Normal (%) [4]: 89% | Population Pyknosed Nuclei (%) [4]: 13% | Population Tubulin-Different-Phenotype (%) [4]: 22% | Total Cell Count [4]: 269 | Population Apoptotic (%) [5]: 43% | Population Fragmented Nuclei (%) [5]: 9% | Population Healthy Nuclei (%) [5]: 77% | Population Hoechst High Intensity Objects (%) [5]: 6% | Population Membrane Permeable-Phenotype (%) [5]: 0% | Population Mitochondria Different-Phenotype (%) [5]: 19% | Population Mitotic Cells (%) [5]: 56% | Population Normal (%) [5]: 93% | Population Pyknosed Nuclei (%) [5]: 12% | Population Tubulin-Different-Phenotype (%) [5]: 12% | Total Cell Count [5]: 353 | Population Apoptotic (%) [6]: 48% | Population Fragmented Nuclei (%) [6]: 7% | Population Healthy Nuclei (%) [6]: 82% | Population Hoechst High Intensity Objects (%) [6]: 7% | Population Mitochondria Different-Phenotype (%) [6]: 36% | Population Mitotic Cells (%) [6]: 51% | Population Normal (%) [6]: 92% | Population Pyknosed Nuclei (%) [6]: 9% | Population Tubulin-Different-Phenotype (%) [6]: 15% | Total Cell Count [6]: 463 | Population Apoptotic (%) [7]: 41% | Population Fragmented Nuclei (%) [7]: 10% | Population Healthy Nuclei (%) [7]: 74% | Population Hoechst High Intensity Objects (%) [7]: 4% | Population Membrane Permeable-Phenotype (%) [7]: 0% | Population Mitochondria Different-Phenotype (%) [7]: 34% | Population Mitotic Cells (%) [7]: 58% | Population Normal (%) [7]: 95% | Population Pyknosed Nuclei (%) [7]: 14% | Population Tubulin-Different-Phenotype (%) [7]: 18% | Total Cell Count [7]: 479 | Population Apoptotic (%) [8]: 39% | Population Healthy Nuclei (%) [8]: 79% | Population Hoechst High Intensity Objects (%) [8]: 8% | Population Mitochondria Different-Phenotype (%) [8]: 40% | Population Mitotic Cells (%) [8]: 60% | Population Normal (%) [8]: 91% | Population Pyknosed Nuclei (%) [8]: 9% | Population Tubulin-Different-Phenotype (%) [8]: 12% | Total Cell Count [8]: 363 | Population Apoptotic (%) [9]: 35% | Population Fragmented Nuclei (%) [9]: 15% | Population Healthy Nuclei (%) [9]: 77% | Population Hoechst High Intensity Objects (%) [9]: 1% | Population Membrane Permeable-Phenotype (%) [9]: 1% | Population Mitochondria Different-Phenotype (%) [9]: 16% | Population Mitotic Cells (%) [9]: 64% | Population Normal (%) [9]: 98% | Population Pyknosed Nuclei (%) [9]: 6% | Population Tubulin-Different-Phenotype (%) [9]: 11% | Total Cell Count [9]: 585 | Population Apoptotic (%) [10]: 27% | Population Fragmented Nuclei (%) [10]: 11% | Population Healthy Nuclei (%) [10]: 81% | Population Hoechst High Intensity Objects (%) [10]: 0% | Population Mitochondria Different-Phenotype (%) [10]: 18% | Population Mitotic Cells (%) [10]: 72% | Population Normal (%) [10]: 99% | Population Tubulin-Different-Phenotype (%) [10]: 10% | Total Cell Count [10]: 715 | Population Apoptotic (%) [11]: 39% | Population Fragmented Nuclei (%) [11]: 16% | Population Healthy Nuclei (%) [11]: 75% | Population Hoechst High Intensity Objects (%) [11]: 1% | Population Membrane Permeable-Phenotype (%) [11]: 1% | Population Mitochondria Different-Phenotype (%) [11]: 18% | Population Mitotic Cells (%) [11]: 60% | Population Normal (%) [11]: 98% | Population Pyknosed Nuclei (%) [11]: 8% | Population Tubulin-Different-Phenotype (%) [11]: 9% | Total Cell Count [11]: 643 | Population Apoptotic (%) [12]: 48% | Population Healthy Nuclei (%) [12]: 77% | Population Hoechst High Intensity Objects (%) [12]: 4% | Population Mitochondria Different-Phenotype (%) [12]: 22% | Population Mitotic Cells (%) [12]: 51% | Population Normal (%) [12]: 95% | Population Pyknosed Nuclei (%) [12]: 5% | Population Tubulin-Different-Phenotype (%) [12]: 11% | Total Cell Count [12]: 501
